Only some compounds are listed: those with a hit (about 1.4% of all), similar ones and a draw of the others.
A3A deaminase: APOBEC3A ssDNA deaminase inhibitors, primary screen, selectivity assay for APOBEC3G inhibitor project, biochemical, FAM/TAMRA oligo cleavage fluorescence | DNA dC->dU-editing enzyme APOBEC-3A (Homo sapiens), P31941 | recombinant A3A, FAM/TAMRA ssDNA deamination fluorescence | inhibition, % at 20 µM | 0.41% of 330,000 active | AID 493011, 2011;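 active means at least 40% inhibition at 20 µM here, with at most 30% in a related deaminase screen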;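 further: plate controls were A3A with DMSO for no effect and wells lacking A3A enzyme for full effect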
PfG6PD inh: PfG6PD enzyme inhibitors, primary screen, biochemical, fluorescence intensity, uHTS. glucose-6-phosphate dehydrogenase-6-phosphogluconolactonase (Plasmodium falciparum 3D7). PfGluPho enzyme, NADPH resazurin-diaphorase fluorescence. inhibition, % at 20 µM. 0.78% of 350,000 active. AID 504690, 2011;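 active means inhibition reaching at least a set limit at 20 µM in the primary screen, cut at about 59% in these data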;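 further: 0% = DMSO wells with substrate and 100% = DMSO wells lacking glucose-6-phosphate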
hiPSC survival: enhancers of single-cell hiPSC survival, primary screen, ATPlite luminescence; 100% = ROCK inhibitor wells, 0% = DMSO; survival enhancement, % at 20 µM; 0.044% of 360,000 active; AID 602274, 2012; in the data active means survival enhancement above about 18%;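 further: cells exposed to compounds for 16 hours before the ATP read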
APOBEC3G inh: APOBEC3G DNA deaminase inhibitors, primary screen, biochemical, fluorescence, single-stranded DNA substrate, uHTS; recombinant A3G, ssDNA deamination FAM/TAMRA fluorescence; inhibition, % at 20 µM; 0.28% of 330,000 active; AID 493012, 2011;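 active means inhibition of at least 40% at 20 µM, with no more than 30% in the related APOBEC3A deaminase screen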;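 further: plate controls were DMSO wells with A3G for no effect and wells lacking A3G enzyme for full effect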
HKDC1 inhibitor: HKDC1 hexokinase inhibitors, primary screen, biochemical, fluorescence, uHTS; Q2TB90; recombinant HKDC1, G6PDH/diaphorase resazurin coupled fluorescence; inhibition, % at 20 µM; 0.16% of 340,000 active;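 active means inhibition above about 35% when tested at 20 µM, limit read from the data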;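 further: plate controls were DMSO wells with enzyme for no effect and DMSO wells lacking enzyme for full effect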
Target sequence (Q2TB90 whole entry, looked up): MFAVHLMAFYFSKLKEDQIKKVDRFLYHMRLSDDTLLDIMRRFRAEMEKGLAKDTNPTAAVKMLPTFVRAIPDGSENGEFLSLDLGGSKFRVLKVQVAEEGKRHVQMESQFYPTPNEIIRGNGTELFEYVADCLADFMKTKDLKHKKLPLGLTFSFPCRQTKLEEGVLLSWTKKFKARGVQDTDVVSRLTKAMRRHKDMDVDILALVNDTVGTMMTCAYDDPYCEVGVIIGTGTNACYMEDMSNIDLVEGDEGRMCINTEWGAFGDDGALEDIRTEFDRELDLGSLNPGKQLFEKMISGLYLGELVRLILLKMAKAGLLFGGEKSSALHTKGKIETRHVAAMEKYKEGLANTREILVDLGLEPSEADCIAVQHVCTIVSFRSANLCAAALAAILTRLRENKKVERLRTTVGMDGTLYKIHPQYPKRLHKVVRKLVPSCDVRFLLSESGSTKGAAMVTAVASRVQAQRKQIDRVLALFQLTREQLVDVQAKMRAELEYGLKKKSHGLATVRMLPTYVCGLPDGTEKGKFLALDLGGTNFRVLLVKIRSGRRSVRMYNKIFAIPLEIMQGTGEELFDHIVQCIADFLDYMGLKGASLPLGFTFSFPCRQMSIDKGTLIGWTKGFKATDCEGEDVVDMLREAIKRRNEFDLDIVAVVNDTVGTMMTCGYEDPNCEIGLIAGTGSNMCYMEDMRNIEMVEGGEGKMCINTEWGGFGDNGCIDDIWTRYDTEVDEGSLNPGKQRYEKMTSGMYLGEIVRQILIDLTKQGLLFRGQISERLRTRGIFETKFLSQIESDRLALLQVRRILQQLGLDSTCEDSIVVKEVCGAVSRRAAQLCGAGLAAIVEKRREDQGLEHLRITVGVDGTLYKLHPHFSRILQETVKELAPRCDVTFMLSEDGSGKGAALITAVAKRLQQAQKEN
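test system = in-house recombinant HK5 (HKDC1) enzyme | amount = HKDC1 at 5 µg/mL | control set = DMSO-enzyme wells negative, buffer-substituted wells positive | compound = one dose of 20 µM, 1% DMSO | schedule = reaction time 90 min, room temperature, protected from light | technique = resorufin fluorescence at 613 nm | reagent = glucose with 1 mM ATP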
PfGluPho conf: PfG6PD inhibitors, hit retest, confirmation, biochemical, fluorescence intensity, single concentration; shares compounds with PfG6PD inh; recombinant PfGluPho, NADPH-diaphorase-resazurin fluorescence; inhibition, % at 20 µM; 34% of 2,400 active; AID 504753, 2011;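 active means inhibition of at least 50% at 20 µM in any single replicate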;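 further: 0% = DMSO with substrate and 100% = DMSO lacking glucose-6-phosphate substrate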
Diaph ctr 10uM: diaphorase inhibitors and chemical oxidizers, confirmation, counter-screen for P. falciparum G6PD inhibitor project, biochemical, fluorescence intensity, 10 µM NADPH | shares compounds with PfG6PD inh | AID 504862, 2011 | 39% of 820 active | inhibition, % at 20 µM | diaphorase-coupled resazurin reduction, NADPH 10 uM;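 active means average inhibition reaching 50% or more with the compound at 20 µM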;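 further: resorufin red fluorescence formed as diaphorase reduces resazurin using NADPH; 0% = DMSO with enzyme and 100% = DMSO without enzyme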
Diaph ctr 30uM: diaphorase inhibitors and chemical oxidizers, confirmation, counter-screen for P. falciparum G6PD inhibitor project, biochemical, fluorescence intensity, 30 µM NADPH; shares compounds with PfG6PD inh; Diaphorase/resazurin coupled assay, resorufin fluorescence; inhibition, % at 20 µM; 29% of 820 active; AID 504863, 2011;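 active means inhibition averaging 50% or more, tested at 20 µM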;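 further: 0% = DMSO with enzyme and 100% = DMSO wells lacking diaphorase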
Starred values were filed as active, the others as inactive; · = no result given.

SMILES	A3A deaminase	PfG6PD inh	hiPSC survival	APOBEC3G inh	HKDC1 inhibitor	PfGluPho conf	others
CN(c1ccc(C(=O)Nc2cccc(O)c2)cc1)S(=O)(=O)c1ccccc1	-6	59*	0	-7	2	-2
Oc1ccccc1C1Nc2cccc3cccc(c23)N1	3	12	6	7	3	·
CCn1c(N)c(C(=O)NCc2ccc3c(c2)OCO3)sc1=S	-3	74*	0	14	-1	33
O=[N+]([O-])c1ccc(Sc2cccc3cccnc23)cc1	-3	114*	0	-8	14	83*	Diaph ctr 10uM=77*;Diaph ctr 30uM=72*
Cc1ccn2c(Cc3ccccc3)c(-c3ccc(F)cc3)nc2c1	·	77*	-2	·	·	10
Cc1nc(OCc2c(C)noc2C)c2ccccc2n1	-2	-6	3	0	-7	·
CC(=O)Nc1cccc(NC(=O)c2ccc3[nH]c(C)c(C)c3c2)c1	-3	78*	0	-10	-3	32
C(=Cc1c[nH]c2ccccc12)c1nccc2ccccc12	·	65*	-5	·	10	4
S=C(Nc1ccc(Cl)cc1)Nc1cccc2cnccc12	-2	75*	-1	-9	7	-8
NC(=O)c1ccc(NC(=O)COC(=O)c2ccc3c(c2)OCO3)cc1	-5	1	0	-10	-5	·
Cc1cnc(C=NNC(N)=S)c2cccc(N)c12	·	106*	-3	·	31	66*	Diaph ctr 10uM=-8;Diaph ctr 30uM=-6
CCCCCCN1C[C@H](O)[C@@H](n2cc(-c3ccc(F)cc3)nn2)C[C@@H]1c1ccc(C)cc1	·	28	2	·	·	·
COc1cccc(CNC(=O)Cn2ncc3c(=O)oc4ccccc4c32)c1	3	-1	1	-3	-5	·
Cc1ccc2nsnc2c1NS(=O)(=O)c1c(C)ccc2nsnc12	3	-8	-1	1	-2	·
Cc1ccc(NC(=O)c2cc(N3C(=O)C=CC3=O)ccc2Cl)cc1C	-2	77*	0	-1	14	81*	Diaph ctr 10uM=0;Diaph ctr 30uM=-8
CCC(C)(C)c1nnc(NC(=O)c2cccc([N+](=O)[O-])c2)s1	1	116*	-1	0	-3	88*	Diaph ctr 10uM=93*;Diaph ctr 30uM=64*
c1cc2c3c(cccc3c1)-c1cnccc1-2	·	65*	-2	·	-2	32
COc1ccc(-c2c3c([nH]c(=S)c2C#N)CCC3)cc1	·	64*	0	·	3	42
CC(C)c1cc(C(=O)N2CCCC(Nc3ccc(F)cc3)C2)n[nH]1 (stereo not drawn)	-2	-3	0	1	3	·
Cn1nc(-c2ccccc2)c(CO)c1Oc1ccc(F)cc1	-2	10	1	-10	-12	·
COc1ccc(C(C)=O)cc1CC(=O)Nc1ccccc1-c1ccccc1	-3	-15	0	-11	-5	·
Cc1ccc(NC(=O)c2cc3ccccc3cc2O)cc1	6	18	0	-4	5	·
Cc1noc(C)c1COC(=O)Cc1ccc(Cl)c(Cl)c1	-2	69*	-3	-2	2	33
O=C(Nc1ccccc1C(=O)Nc1nnc(C(F)(F)F)s1)c1ccccc1	-4	74*	0	3	6	31
CC(=NNC(=S)N1CCCC1)c1ccccn1	·	67*	-2	·	·	12
SMILES	A3A deaminase	PfG6PD inh	hiPSC survival	APOBEC3G inh	HKDC1 inhibitor	PfGluPho conf	others
O=c1[nH]c2ccccc2c2ccccc12	-1	11	1	-5	2	·
O=C(COC(=O)c1ccc2ccccc2c1)NCc1ccccc1	·	-15	0	·	·	·
CCOC(=O)c1cnc(-c2cccc(OC)c2)[nH]c1=O	-2	96*	-1	-3	-8	78*	Diaph ctr 10uM=75*;Diaph ctr 30uM=56*
CN1CCN(S(=O)(=O)c2ccc(N3CCN(c4ccc(O)cc4)CC3)c([N+](=O)[O-])c2)CC1	4	72*	1	15	6	31
Oc1ccc(C2C[C@H]3CC[C@@H]2C3)cc1O (stereo partly drawn)	-4	79*	0	6	5	77*	Diaph ctr 10uM=27;Diaph ctr 30uM=23
COc1ccc(OC)c(-c2c3c([nH]c(=S)c2C#N)CCCC3)c1	-2	61*	0	-10	2	27
O=C(Nc1sc2c(c1C(=O)O)CCC2)c1cccc(Cl)c1	-5	62*	0	-11	5	35
CCc1c(C)sc(NC(=O)c2ccoc2C)c1C(N)=O	0	94*	0	60*	-17	44
Cc1ccc(S(=O)(=O)O/N=C2\CCCc3ccccc32)cc1	-1	-9	1	-7	17	·
O=C(Nc1cccc(S(=O)(=O)N2CCCCCC2)c1)C1CCN(C(=O)c2ccc(Cl)cc2)CC1	4	0	0	-2	-3	·
O=[N+]([O-])c1cc(Cl)ccc1Sc1cccc2cccnc12	4	129*	1	-7	0	90*	Diaph ctr 10uM=88*;Diaph ctr 30uM=82*
Cc1cccc(CNC(=O)c2ccc3c(c2)N(C)CCS3)c1	-1	71*	-2	4	-6	-20
CCN1CCN(C(=O)c2cc3cc([N+](=O)[O-])ccc3oc2=O)CC1	-2	-3	0	-7	-4	·
Clc1cccc(Nc2ncnc3c2cnn3-c2ccccc2)c1	-3	83*	0	-9	-1	-9
Cc1ccc(F)c(Cn2cnc3c(cnn3C(C)(C)C)c2=O)c1Cl	-1	10	-3	-2	-6	·
Cc1ccccc1-c1csc(C(O)c2ccccc2)n1 (stereo not drawn)	·	·	1	·	·	·
O=[N+]([O-])c1ccc2c(c1N1CCCCC1)=NC1(CCCCC1)[N+]=2[O-]	2	23	1	-5	31	·
CC(C)Cc1c2c([nH]c(=S)c1C#N)CCCC2	0	70*	4	2	5	37
